One data set has as its system Enterobacter cloacae. As to the kind of experiment: microbe, parasite or virus in culture. Particulars: ATCC 13047, 18 h.
In another data set the test system is Serratia marcescens. As to the kind of experiment: microbe, parasite or virus in culture. Conditions: CIP 103551, 18 h.
Data set [1] has as its system Staphylococcus epidermidis. The data set can be described thus: Antibacterial activity against Staphylococcus epidermidis CIP 103627 after 18 hrs by broth microdilution method. The format is functional. Particulars: CIP 103627, 18 h. In a few lines:
(§1)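 MIC by broth microdilution per ISO 20776-1:2006 and CLSI M07-A8. Inoculum 10^6 cfu/ml in Mueller-Hinton broth with compound serially diluted, final concentrations 2 to 128 ug/ml, duplicate rows, no-drug growth control. Incubation 18 h at 37 °C. MIC taken as lowest concentration giving complete inhibition of visible growth. Each compound tested at least twice.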
A general note: In broth dilution the organism is exposed to a series of concentrations in liquid medium.

The subject of data set [2] is KB. As to the kind of experiment: Cytotoxicity against human KB cells at 1 uM. Type of data set: cell-based.
The test system of a further data set is Pseudomonas aeruginosa. The data set can be described thus: microbe, parasite or virus in culture. Conditions: CIP 5933, 18 h.
For another data set, the system named is Streptococcus pyogenes. As to the kind of experiment: Antibacterial activity against Streptococcus pyogenes CIP 104226 after 18 hrs by broth microdilution method. Type of data set: functional. Particulars: CIP 104226, 18 h. In a few lines: (§2)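 Broth microdilution following ISO 20776-1:2006 and CLSI M07-A8, in Mueller-Hinton broth. Inoculum was 10^6 cfu/ml, with compound serial dilutions spanning 2 to 128 ug/ml and a compound-free growth control well. Plates were incubated 18 h at 37 °C. MIC was the lowest concentration giving complete inhibition of visible growth. Each compound was tested at least twice.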

For data set [3], the system named is Staphylococcus aureus. As to the kind of experiment: Antibacterial activity against Staphylococcus aureus CIP 103428 after 18 hrs by broth microdilution method. Type of data set: functional. Conditions: CIP 103428, 18 h. In a few lines: as §1
For data set [4], the system named is MRC5. The data set can be described thus: Cytotoxicity against human MRC5 cells at 10 uM. Conditions: mrc5, 10 µM. The format is cell-based.
Data set [5] relates to Staphylococcus aureus. The data set can be described thus: Antibacterial activity against vancomycin intermediate Staphylococcus aureus […] after 18 hrs by broth microdilution method. The format is functional. In a few lines:
as §2

The subject of data set [6] is HCT-116. As to the kind of experiment: Cytotoxicity against human HCT116 cells at 10 uM. The format is cell-based. Particulars: hct-116, 10 µM.
The subject of a further data set is Streptococcus mitis. As to the kind of experiment: Antibacterial activity against Streptococcus mitis CIP 103335 after 18 hrs by broth microdilution method. The format is functional. Conditions: CIP 103335, 18 h. The method in brief:
(§3)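 Broth microdilution following ISO 20776-1:2006 and CLSI M07-A8, in Mueller-Hinton broth […]. Inoculum was 10^6 cfu/ml, with compound serial dilutions spanning 2 to 128 ug/ml and a compound-free growth control well. Plates were read after 18 h at 37 °C. MIC was the lowest concentration with no visible growth. Each compound was tested at least twice.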

In data set [7] the test system is Streptococcus pneumoniae. The data set can be described thus: Antibacterial activity against Streptococcus pneumoniae ATCC 6303 after 18 hrs by broth microdilution method. The format is functional. Conditions: ATCC 6303, 18 h. In a few lines:
(§4)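 MIC by broth microdilution per ISO 20776-1:2006 and CLSI M07-A8. Inoculum 10^6 cfu/ml in Mueller-Hinton broth […]. Compound serially diluted, final 2 to 128 ug/ml, duplicate rows, no-drug growth control. Read after 18 h at 37 °C as lowest concentration fully inhibiting visible growth. At least two experiments.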

Data set [8] has as its system Staphylococcus aureus. As to the kind of experiment: Antibacterial activity against methicillin-resistant Staphylococcus aureus ATCC 33592 after 18 hrs by broth microdilution method. Conditions: ATCC 33592, 18 h. Type of data set: functional. The method in brief:
as §2

A further data set has as its system Escherichia coli. The data set can be described thus: Antibacterial activity against Escherichia coli ATCC 25922 after 18 hrs by broth microdilution method. The format is functional. Conditions: ATCC 25922, 18 h. The method in brief:
as §2

Data set [9] relates to Staphylococcus aureus. As to the kind of experiment: Antibacterial activity against Staphylococcus aureus ATCC 29213 after 18 hrs by broth microdilution method. Particulars: ATCC 29213, 18 h. The format is functional. In a few lines: as §1
In data set [10] the test system is Staphylococcus aureus. As to the kind of experiment: Antibacterial activity against Staphylococcus aureus ATCC 6538 after 18 hrs by broth microdilution method. Type of data set: functional. Particulars: ATCC 6538, 18 h. In a few lines:
as §1

The subject of data set [11] is Streptococcus pneumoniae. The data set can be described thus: Antibacterial activity against Streptococcus pneumoniae ATCC 49619 after 18 hrs by broth microdilution method. Type of data set: functional. Particulars: ATCC 49619, 18 h. The method in brief: as §4
For data set [12], the system named is Staphylococcus epidermidis. The data set can be described thus: Antibacterial activity against Staphylococcus epidermidis CIP 81.55 after 18 hrs by broth microdilution method. The format is functional. Particulars: CIP 81.55, 18 h. The method in brief: as §1
The next data set deals with Klebsiella pneumoniae. The data set can be described thus: microbe, parasite or virus in culture. Conditions: ATCC 35657, 18 h.
In data set [13] the test system is Staphylococcus aureus. The data set can be described thus: Antibacterial activity against Staphylococcus aureus ATCC 9144 after 18 hrs by broth microdilution method. The format is functional. Conditions: ATCC 9144, 18 h. In a few lines:
as §1

A further data set concerns Enterococcus faecium. The data set can be described thus: Antibacterial activity against Enterococcus faecium CIP 54.32 after 18 hrs by broth microdilution method. Type of data set: functional. Conditions: CIP 54.32, 18 h. The method in brief: as §2
In data set [14] the test system is Staphylococcus aureus. The data set can be described thus: Antibacterial activity against Staphylococcus aureus CIP 65.6 after 18 hrs by broth microdilution method. The format is functional. Conditions: CIP 65.6, 18 h. In a few lines: as §1
Data set [15] deals with Staphylococcus aureus. The data set can be described thus: Antibacterial activity against Staphylococcus aureus ATCC 25923 after 18 hrs by broth microdilution method. The format is functional. Conditions: ATCC 25923, 18 h. The method in brief: as §1
The subject of data set [16] is HCT-116. As to the kind of experiment: Cytotoxicity against human HCT116 cells at 1 uM. The format is cell-based. Particulars: hct-116, 1 µM.
In the next data set the test system is Streptococcus agalactiae. As to the kind of experiment: Antibacterial activity against Streptococcus agalactiae ATCC 12400 after 18 hrs by broth microdilution method. The format is functional. Particulars: ATCC 12400, 18 h. In a few lines: as §2
In data set [17] the test system is Staphylococcus aureus. As to the kind of experiment: Antibacterial activity against methicillin-resistant Staphylococcus aureus CIP 65.25 after 18 hrs by broth microdilution method. Conditions: CIP 65.25, 18 h. The format is functional. In a few lines: as §2
A further data set relates to Enterococcus faecalis. As to the kind of experiment: Antibacterial activity against Enterococcus faecalis ATCC 29212 after 18 hrs by broth microdilution method. Type of data set: functional. Conditions: ATCC 29212, 18 h. In a few lines:
as §2

Data set [18] concerns KB. The data set can be described thus: Cytotoxicity against human KB cells at 10 uM. The format is cell-based.
Data set [19] has as its system Staphylococcus epidermidis. As to the kind of experiment: Antibacterial activity against Staphylococcus epidermidis ATCC 12228 after 18 hrs by broth microdilution method. Type of data set: functional. Particulars: ATCC 12228, 18 h. In a few lines:
as §1

Data set [20] deals with MRC5. As to the kind of experiment: Cytotoxicity against human MRC5 cells at 1 uM. Type of data set: cell-based. Particulars: mrc5, 1 µM.
For a further data set, the system named is Acinetobacter baumannii. The data set can be described thus: microbe, parasite or virus in culture. Conditions: ATCC 19606 = CIP 70.34 = JCM 6841, 18 h.
The next data set relates to Haemophilus influenzae. The data set can be described thus: Antibacterial activity against Haemophilus influenzae ATCC 49766 after 18 hrs by broth microdilution method. The format is functional. Particulars: ATCC 49766, 18 h. The method in brief: as §3

Among the data in ChEMBL document CHEMBL1777764, “Synthesis and evaluation of 1-(1H-indol-3-yl)ethanamine derivatives as new antibacterial agents” (Bioorg Med Chem, 2011) are MIC and Activity values, retold here.

Values after ≈ are worked out from the molar mass of the structure shown.

Turning to `Cl.Cl.NCC(NO)c1c[nH]c2cc(Br)ccc12` (stereo not given), the MIC came out at 64 µg/mL with Enterobacter cloacae; 64 µg/mL with Serratia marcescens; 16 µg/mL in data set [1]; 64 µg/mL in the data set on Pseudomonas aeruginosa; 128 µg/mL in the data set with Streptococcus pyogenes; 16 µg/mL against Staphylococcus aureus [3]. The MIC turned out to be 16 µg/mL against Staphylococcus aureus [5]; 128 µg/mL against Streptococcus mitis; 64 µg/mL against Streptococcus pneumoniae [7]; 16 µg/mL against Staphylococcus aureus [8]; 32 µg/mL with Escherichia coli; 16 µg/mL against Staphylococcus aureus [9]. The MIC in the data set on Staphylococcus aureus [10] was 16 µg/mL; in the data set with Streptococcus pneumoniae [11], 64 µg/mL; in data set [12], 16 µg/mL; in the data set on Klebsiella pneumoniae it was 64 µg/mL; with Staphylococcus aureus [13], 16 µg/mL; against Enterococcus faecium, above 128 µg/mL. For the same molecule, the MIC was 16 µg/mL in the data set on Staphylococcus aureus [14]; 16 µg/mL in the data set with Staphylococcus aureus [15]; 128 µg/mL in the data set with Streptococcus agalactiae; 16 µg/mL against Staphylococcus aureus [17]; above 128 µg/mL in the data set with Enterococcus faecalis; 16 µg/mL in data set [19]. Further, the MIC against Acinetobacter baumannii was 64 µg/mL. The Activity entry in the data set with KB [2], in the data set with MRC5 [4], in the data set on HCT-116 [6], with HCT-116 [16], in the data set on KB [18] and with MRC5 [20] was “Non-toxic” throughout.

As for `Cl.Cl.NCC(NO)c1c[nH]c2cccc(Br)c12` (stereo not given), the MIC in the data set on Enterobacter cloacae is above 128 µg/mL; in the data set on Serratia marcescens it was above 128 µg/mL; in data set [1] it was 32 µg/mL; in the data set with Pseudomonas aeruginosa, above 128 µg/mL; against Streptococcus pyogenes, 128 µg/mL; against Staphylococcus aureus [3], 32 µg/mL. The MIC against Staphylococcus aureus [5] amounted to 32 µg/mL; with Streptococcus mitis it was 128 µg/mL; against Streptococcus pneumoniae [7] it was 128 µg/mL; with Staphylococcus aureus [8], 32 µg/mL; against Escherichia coli, 128 µg/mL; against Staphylococcus aureus [9] it was 32 µg/mL. The MIC was 32 µg/mL against Staphylococcus aureus [10]; 128 µg/mL with Streptococcus pneumoniae [11]; 32 µg/mL in data set [12]; above 128 µg/mL in the data set with Klebsiella pneumoniae; 32 µg/mL in the data set with Staphylococcus aureus [13]; above 128 µg/mL in the data set on Enterococcus faecium. Also, the MIC is 32 µg/mL against Staphylococcus aureus [14]; 32 µg/mL with Staphylococcus aureus [15]; 128 µg/mL against Streptococcus agalactiae; 32 µg/mL against Staphylococcus aureus [17]; above 128 µg/mL in the data set with Enterococcus faecalis; 32 µg/mL in [19]. This molecule showed an MIC in the data set with Acinetobacter baumannii above 128 µg/mL. For the same molecule, the Activity result in the data set on KB [2], in the data set on MRC5 [4], in the data set with HCT-116 [6], in the data set with HCT-116 [16], in the data set with KB [18] and with MRC5 [20] was “Non-toxic” throughout.

Regarding `CO/N=C(\C(=O)N[C@@H]1C(=O)N2C(C(=O)O)=C(COC(C)=O)CS[C@H]12)c1csc(N)n1` [CEFOTAXIME], the MIC with Streptococcus pyogenes worked out at 0.016 µg/mL (≈ 0.0351 µM); against Haemophilus influenzae it was 0.032 µg/mL (≈ 0.0703 µM); against Streptococcus mitis, 0.016 µg/mL (≈ 0.0351 µM); with Streptococcus pneumoniae [7] it was 0.125 µg/mL (≈ 0.274 µM); against Streptococcus pneumoniae [11] it was 0.125 µg/mL (≈ 0.274 µM); in the data set with Enterococcus faecium it was 0.5 µg/mL (≈ 1.1 µM). In addition, the MIC in the data set with Streptococcus agalactiae was 0.016 µg/mL (≈ 0.0351 µM); with Enterococcus faecalis, 0.5 µg/mL (≈ 1.1 µM).
